# Key:
# [1] = cited from earlier work
# rhesus macaque = conditions: FX1 treatment; cited from earlier work
# BCL6 = conditions: cited from earlier work
# [2] = In vitro plasma stability assay, human plasma; type: in vitro ADME; conditions: 37 °C
# Method in brief: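 Compound in DMSO, diluted to a 0.1 mM working solution in DMSO:water (1:1, v/v). Mouse, rat or human plasma thawed and pre-warmed at 37 °C, then mixed 100:1 (plasma:working solution). Incubated at 37 °C, 5% CO2, shaking at 200 rpm. Half-life determined from this plasma incubation.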
# SRBC-vaccinated mice [3] = experiment: SRBC vaccination mouse model, flow cytometry of splenic cells; type: in vivo, C57/BL6 mice; conditions: FX1 80 mg/kg once daily, 8-day course; spleen, day 11
# Method in brief: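 Male C57/BL6 mice, 8–12 weeks old, given 100 µL 10% SRBC i.p. on day 0. Compound dosed in 100 µL vehicle from day 3; vehicle controls matched. Spleens taken on day 11 and meshed through a 70 µm strainer. Cells spun 2000 rpm for 10 min, washed in PBS with 2% FBS. Two million mononuclear cells stained for surface and intracellular markers, analysed on a 4-laser LSRII.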
# SRBC-vaccinated mice [4] = experiment: SRBC-specific IgM and IgG1 detection in plasma by flow cytometry; type: in vivo, C57/BL6 mice; conditions: mice receiving FX1 (80 mg/kg once daily)
# Method in brief: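 Plasma taken on day 11 from SRBC-vaccinated (100 µL 10% i.p.) male C57/BL6 mice given compound or vehicle (100 µL) from day 3, diluted 1:5 in PBS. 5 µL incubated with 20 µL 2% SRBC for 5 min, then 20 min with fluorescent anti-mouse IgM or IgG1. Washed, fixed in 1% PFA, read by flow with isotype controls. MFI normalised to unvaccinated-mouse plasma, as fold change.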
# [5] = In vitro plasma stability assay, mouse plasma; type: in vitro ADME; conditions: 37 °C, comparison in words
# SRBC-vaccinated mice [6] = experiment: Mouse pan IgG and IgM ELISA; type: in vivo, C57/BL6 mice; conditions: 11 days after vaccination
# Method in brief: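 Male C57/BL6 mice, 8–12 weeks old, given 100 µL 10% SRBC i.p. on day 0. From 3 days later, 8-day course of test compound (100 µL vehicle, once or three times daily, 5 h apart) or vehicle on the same schedule. Plasma collected at CO2 euthanasia on day 11. Total IgG and IgM measured by commercial ELISA kit per manufacturer. Welch test.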
smiles,measurement,setting,value
O=C(O)CCN1C(=O)/C(=C2/C(=O)Nc3ccc(Cl)cc32)SC1=S [FX1],aqueous solubility,[1],poor aqueous solubility
same,lymphoid hyperplasia,rhesus macaque,reversal of lymphoid hyperplasia
same,affinity compared with natural ligand (SMRT),BCL6,higher affinity than its natural ligand (SMRT)
same,T1/2 in human plasma,[2],3.29 h
same,GC B cells,SRBC-vaccinated mice [3],can lower GC B
same,frequency of CD4+ Tfh within GCs,SRBC-vaccinated mice [3],did not reduce
same,SRBC-specific IgM and IgG1 vs vehicle,SRBC-vaccinated mice [4],Lower
same,stability (T1/2) in mouse plasma,[5],significantly longer stability over AP-4-287 in mouse plasma
same,total titer of plasma pan IgG and IgM vs vehicle,SRBC-vaccinated mice [6],no difference
